The species entered for experiment [1] is Cavia porcellus. The experiment is described as follows: Calcium channel agonist activity in guinea pig left atrium (GPLA) at 10e-8 M. Particulars: Cardiac atrium.
The species entered for experiment [2] is Cavia porcellus. Briefly: Calcium channel agonist activity in guinea pig ileum longitudinal smooth muscle (GPILSM) at 10e-6 M. Type of experiment: functional, organism-based.
Experiment [3] is filed under the species Cavia porcellus. The experiment is described as follows: Calcium channel antagonist activity in guinea pig ileum longitudinal smooth muscle (GPILSM) at 10e-7 M. Type of experiment: functional, organism-based.
Experiment [4] is filed under the species Cavia porcellus. Briefly: Calcium channel agonist activity in guinea pig left atrium (GPLA) at 10e-9 M. Particulars: Cardiac atrium.
The species named for experiment [5] is Cavia porcellus. The experiment is described as follows: Calcium channel agonist activity in guinea pig ileum longitudinal smooth muscle (GPILSM) at 10e-5 M. Type of experiment: functional, organism-based.
Experiment [6] is filed under the species Cavia porcellus. The experiment is described as follows: Calcium channel agonist activity in guinea pig left atrium (GPLA) at 10e-5 M. Type of experiment: functional. The following applies: Cardiac atrium. The procedure, abridged:
(§1)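 Isolated guinea pig left atrium: positive inotropic response was taken as the percentage increase in contractile force over the tissue's basal force measured without test compound.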

Experiment [7] is filed under the species Cavia porcellus. Briefly: Calcium channel agonist activity in guinea pig left atrium (GPLA) at 10e-8 M. The following applies: Cardiac atrium. Type of experiment: functional. The method in brief: as §1
Experiment [8] is filed under the species Cavia porcellus. Briefly: Calcium channel agonist activity in guinea pig left atrium (GPLA) at 10e-6 M. Type of experiment: functional. The following applies: Cardiac atrium. The method in brief: as §1
Experiment [9] is filed under the species Cavia porcellus. The experiment is described as follows: Calcium channel antagonist activity in guinea pig ileum longitudinal smooth muscle (GPILSM) at 10e-6 M. Type of experiment: functional, organism-based.
Experiment [10] is filed under the species Cavia porcellus. Briefly: Calcium channel agonist activity in guinea pig left atrium (GPLA) at 10e-7 M. Type of experiment: functional. The following applies: Cardiac atrium. The method in brief:
as §1

Experiment [11] is filed under the species Cavia porcellus. The experiment is described as follows: Calcium channel agonist activity in guinea pig ileum longitudinal smooth muscle (GPILSM) at 10e-7 M. Type of experiment: functional, organism-based.

With `CC1=NC(C)=C([N+](=O)[O-])C(c2ccccn2)/C1=C(\O)OC(C)C` (centres undefined), the EC50 in experiment [1] was 0.0458 µM; in experiment [2], 5.27 µM; in experiment [4] it was 0.00446 µM. Besides, the half-maximal inhibitory concentration (IC50) in experiment [3] worked out at 0.207 µM.
Turning to `CC1=NC(C)=C([N+](=O)[O-])C(c2cccnc2)/C1=C(\O)OC(C)C` (racemic), the EC50 stood at 48 µM in experiment [5] and 28.5 µM in experiment [6].
In the case of `CC1=NC(C)=C([N+](=O)[O-])C(c2ccccn2)/C1=C(\O)OC(C)C` (racemic), the half-maximal effective concentration (EC50) in experiment [7] was found to be 0.0458 µM; in experiment [2], 5.27 µM; in [8], 9.67 µM. Besides, the IC50 in experiment [9] came out at 4.87 µM.
For the compound `CC1=NC(C)=C([N+](=O)[O-])C(c2ccncc2)/C1=C(\O)OC(C)C` (racemic), the figures for the 50% effective concentration (EC50) in experiment [5] and in experiment [8] were 35 µM and 8.05 µM, respectively.
On to `COC(=O)C1=C(C)NC(C)=C([N+](=O)[O-])C1c1ccccc1C(F)(F)F` (centres undefined), for which the EC50 was 0.77 µM in experiment [10] and 0.23 µM in experiment [11].
